Laboratory results published in ChEMBL document CHEMBL1153939, “Novel antagonists of serotonin-4 receptors: synthesis and biological evaluation of pyrrolothienopyrazines” (Bioorg Med Chem, 2009).
Activity calls are given as the source filed them.

Key:
[1] = target: 5-hydroxytryptamine receptor 4 (Mus musculus) (UniProt P97288); test: Antagonist activity at mouse 5HT4a receptor expressed in african green monkey COS7 cells assessed as inhibition of 5HT-induced cAMP release relative to serotonin; type: functional, cell-based; parameters: scale not given: the % may be the effect or the level left; details: COS-7
Sequence of 5-hydroxytryptamine receptor 4 (Mus musculus) (P97288 whole entry): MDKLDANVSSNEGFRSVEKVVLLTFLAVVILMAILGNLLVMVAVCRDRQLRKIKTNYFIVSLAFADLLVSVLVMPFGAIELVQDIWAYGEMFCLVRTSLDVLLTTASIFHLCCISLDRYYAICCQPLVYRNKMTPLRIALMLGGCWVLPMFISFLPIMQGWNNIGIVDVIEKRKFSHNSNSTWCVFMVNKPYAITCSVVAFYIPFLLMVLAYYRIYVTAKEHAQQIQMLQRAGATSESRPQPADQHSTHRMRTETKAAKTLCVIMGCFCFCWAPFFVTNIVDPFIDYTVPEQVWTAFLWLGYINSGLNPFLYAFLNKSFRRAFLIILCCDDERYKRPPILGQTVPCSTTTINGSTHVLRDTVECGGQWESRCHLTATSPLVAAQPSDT
Method in brief: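 Antagonist mode on the same transfected COS-7 cells expressing mouse 5-HT4(a). Cells labelled with [3H]adenine, then incubated with 0.75 mM IBMX, 0.1 µM forskolin and test agents for 5 min at 37 °C; stopped with ice-cold 5% TCA. cAMP read as [3H]ATP→[3H]cAMP conversion after Dowex/alumina chromatography. Mean of four independent experiments.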

[2] = target: 5-hydroxytryptamine receptor 4 (Mus musculus) (UniProt P97288); test: Agonist activity at mouse 5HT4a receptor expressed in african green monkey COS7 cells assessed as cAMP release relative to serotonin; type: functional, cell-based; details: COS-7
Method in brief: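 Mouse 5-HT4(a) receptor transfected by electroporation into COS-7 cells (560 fmol/mg protein). Cells labelled 2 h at 37 °C with [3H]adenine, then exposed to increasing concentrations of test agent in 0.75 mM IBMX and 0.1 µM forskolin. cAMP measured as [3H]ATP→[3H]cAMP conversion after Dowex/alumina separation. Expressed as % of maximal 5-HT stimulation over basal. Mean of four independent experiments.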

[3] = target: 5-hydroxytryptamine receptor 5A (Homo sapiens, UniProt P47898); test: Displacement of [3H]LSD form human recombinant 5HT5A receptor
Sequence of 5-hydroxytryptamine receptor 5A (P47898 whole entry): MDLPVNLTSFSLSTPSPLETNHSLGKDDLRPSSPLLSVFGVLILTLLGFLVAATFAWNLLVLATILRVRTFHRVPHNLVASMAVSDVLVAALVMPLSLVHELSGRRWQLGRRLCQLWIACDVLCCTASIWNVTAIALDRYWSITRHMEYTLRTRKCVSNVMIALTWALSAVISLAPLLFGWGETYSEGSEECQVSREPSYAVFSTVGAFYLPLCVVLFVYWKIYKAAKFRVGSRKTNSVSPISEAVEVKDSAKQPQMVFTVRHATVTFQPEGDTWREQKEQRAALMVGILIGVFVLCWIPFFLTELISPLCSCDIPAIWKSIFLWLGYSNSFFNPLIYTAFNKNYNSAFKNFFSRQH

[4] = tested on: Mus musculus; test: Antinociceptive activity against acetic acid-induced writhing in NMRI mouse assessed as number of stretches at 0.1 mg/kg, ip by writhing test; type: functional; details: route intraperitoneal
Method in brief: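 Groups of 8 male NMRI mice (20–24 g). Compound or reference given ip in saline (10 mL/kg) 15 min before ip 0.6% aqueous acetic acid (10 mL/kg). Stretches (back arching, pelvic rotation, hind-limb extension) counted over 10 min, beginning 10 min after acid. ANOVA + Fisher PLSD versus control.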

[5] = target: Alpha-1A adrenergic receptor (Homo sapiens, UniProt P35348); test: Displacement of [3H]prazosin form human recombinant alpha1A adrenergic receptor
Sequence of Alpha-1A adrenergic receptor (P35348 whole entry): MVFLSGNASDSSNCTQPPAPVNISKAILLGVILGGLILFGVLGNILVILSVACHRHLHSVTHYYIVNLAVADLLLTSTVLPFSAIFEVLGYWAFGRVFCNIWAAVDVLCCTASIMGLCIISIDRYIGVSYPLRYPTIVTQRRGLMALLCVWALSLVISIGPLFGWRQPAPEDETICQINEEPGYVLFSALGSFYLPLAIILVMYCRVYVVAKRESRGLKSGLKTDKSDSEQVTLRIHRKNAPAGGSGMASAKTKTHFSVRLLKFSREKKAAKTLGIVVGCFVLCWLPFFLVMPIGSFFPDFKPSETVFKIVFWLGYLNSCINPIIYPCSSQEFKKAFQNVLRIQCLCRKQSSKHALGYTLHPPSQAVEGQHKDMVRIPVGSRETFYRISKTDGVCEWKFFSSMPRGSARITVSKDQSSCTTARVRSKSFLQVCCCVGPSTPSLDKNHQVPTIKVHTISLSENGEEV

[6] = Toxicity in ip dosed NMRI mouse; type: organism-based; details: in vivo
Method in brief: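 Male NMRI mice (20–24 g) given ip drug in saline (10 mL/kg), groups of 4. Behavioural and neurological changes scored against controls by a standardized observation technique at 30 min, 3 h and 24 h post-dose. Approximate LD50 derived from deaths counted at 24 h.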

[7] = target: 5-hydroxytryptamine receptor 6 (Homo sapiens, UniProt P50406); test: Displacement of [3H]LSD form human recombinant 5HT6 receptor
Sequence of 5-hydroxytryptamine receptor 6 (P50406 whole entry): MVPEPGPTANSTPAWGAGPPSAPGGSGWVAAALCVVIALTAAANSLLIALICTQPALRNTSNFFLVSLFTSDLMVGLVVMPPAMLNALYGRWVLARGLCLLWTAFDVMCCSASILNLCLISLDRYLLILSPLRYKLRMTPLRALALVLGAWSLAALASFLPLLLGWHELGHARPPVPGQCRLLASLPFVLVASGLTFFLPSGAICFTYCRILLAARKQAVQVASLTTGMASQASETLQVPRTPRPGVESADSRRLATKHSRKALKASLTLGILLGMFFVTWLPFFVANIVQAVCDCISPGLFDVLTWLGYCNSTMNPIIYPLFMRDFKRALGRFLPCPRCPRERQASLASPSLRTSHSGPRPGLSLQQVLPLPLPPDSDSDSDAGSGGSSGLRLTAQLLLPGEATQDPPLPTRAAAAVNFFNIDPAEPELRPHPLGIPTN
Method in brief: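 Membranes from sf9 cells expressing human 5-HT6 (14 µg/mL) or 5-HT7 (38 µg/mL) incubated 90 min at 27 °C with 2 nM [3H]LSD in 50 mM Tris-HCl containing 10 mM MgSO4 and 0.5 mM EDTA. Nonspecific binding defined with clozapine (10 and 250 µM).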

[8] = target: 5-hydroxytryptamine receptor 4 (Cavia porcellus) (UniProt O70528); test: Displacement of [3H]GR-113808 from 5HT4 receptor in guinea pig striatum membrane at 10 nM; type: cell membranes
Sequence of 5-hydroxytryptamine receptor 4 (Cavia porcellus) (O70528 whole entry): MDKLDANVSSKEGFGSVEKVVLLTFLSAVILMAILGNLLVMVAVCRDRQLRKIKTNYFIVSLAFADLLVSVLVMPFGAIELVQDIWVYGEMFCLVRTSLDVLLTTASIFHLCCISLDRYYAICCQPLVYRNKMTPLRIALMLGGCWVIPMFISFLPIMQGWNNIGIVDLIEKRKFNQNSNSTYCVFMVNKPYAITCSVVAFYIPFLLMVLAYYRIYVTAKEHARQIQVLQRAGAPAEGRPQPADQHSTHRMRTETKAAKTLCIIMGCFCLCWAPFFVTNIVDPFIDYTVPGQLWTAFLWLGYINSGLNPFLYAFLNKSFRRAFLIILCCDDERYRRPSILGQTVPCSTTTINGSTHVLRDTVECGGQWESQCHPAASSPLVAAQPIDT
Method in brief: (§1)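 Guinea pig membranes (15 µg protein/mL) incubated 30 min at 37 °C with 0.6 nM [3H]GR113808 in 50 mM HEPES, pH 7.4, with fixed test concentrations. Nonspecific binding defined with 10 µM serotonin.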

[9] = target: 5-hydroxytryptamine receptor 4 (Cavia porcellus) (UniProt O70528); test: Displacement of [3H]GR-113808 from 5HT4 receptor in guinea pig striatum membrane at 1 uM; type: cell membranes; method in brief: as §1
[10] = tested on: Mus musculus; test: Analgesic activity in NMRI mouse assessed as reaction time taken to lick fore paw at 0.01 to 1 mg/kg, ip by hot plate test; type: functional, organism-based
Method in brief: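 Male NMRI mice (20–24 g), 10 per group, each pre-screened twice on a 55 °C plate (response required within 4–12 s). Compound given ip in saline (10 mL/kg) at 0.01, 0.1 and 1 mg/kg. Time to forepaw licking recorded 15 and 30 min post-injection; 30 s cutoff. ANOVA + Fisher PLSD.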

[11] = target: T1, 5-hydroxytryptamine receptor 1A (Homo sapiens, UniProt P08908); test: Displacement of [3H]8OH-DPAT from human recombinant 5HT1A receptor
T1 sequence (P08908 whole entry): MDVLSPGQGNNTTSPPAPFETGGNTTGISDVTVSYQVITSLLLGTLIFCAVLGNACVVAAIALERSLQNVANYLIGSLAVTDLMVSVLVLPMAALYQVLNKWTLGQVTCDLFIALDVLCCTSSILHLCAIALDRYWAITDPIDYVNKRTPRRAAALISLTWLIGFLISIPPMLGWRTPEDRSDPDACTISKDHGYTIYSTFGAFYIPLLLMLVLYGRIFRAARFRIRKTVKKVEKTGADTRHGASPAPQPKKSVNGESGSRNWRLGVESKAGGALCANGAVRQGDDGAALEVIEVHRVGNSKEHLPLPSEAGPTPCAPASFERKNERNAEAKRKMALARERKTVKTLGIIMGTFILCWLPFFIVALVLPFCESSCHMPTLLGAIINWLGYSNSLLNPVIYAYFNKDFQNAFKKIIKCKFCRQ

[12] = tested on: Mus musculus; test: Toxicity in NMRI mouse assessed as spontaneous alteration performance ar 0.3 to 3 mg/kg, ip by Y-maze test; type: organism-based; parameters: dose 0.3-3 mg/kg, route intraperitoneal; details: in vivo
Method in brief: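 Spontaneous alternation in male NMRI mice. Drug given ip in saline at 0.3, 1 and 3 mg/kg, 30 min before testing, with or without scopolamine 1 mg/kg. Four groups per dose: control, scopolamine, drug alone, drug+scopolamine. Alternation % = actual alternations/(total arm entries − 2) × 100. ANOVA plus Fisher PLSD.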

CCCN1CCC(COc2nc3scc(C)c3n3cccc23)CC1
Activity [1]: 80%
Activity [2]: 20%
IC50 [3]: > 10 µM
Activity [4]: 12.5
IC50 [5]: 0.0741 µM
LD50 [6]: 200 mg/kg
IC50 [7]: > 10 µM
inhibition [8]: 78%
inhibition [9]: 100%
Activity [10]: inactive
IC50 [11]: 5.01 µM
Activity [12]: Non-toxic
